Source: the EternaBench riboswitch data

Test system: MS2 coat protein
Assay: apparent Kd, MS2 coat protein; higher = weaker binding; RNA-MaP array; FMN 200 µM where present
Procedure, shortened: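 Designs on Illumina sequencing-chip clusters, transcribed by stalled E. coli RNA polymerase, were exposed to SNAP-549-labelled MS2 coat protein in doubling steps from 0.7 or 1.5 nM up to 3 µM, without and then with constant ligand. The buffer held 100 mM Tris-HCl pH 7.5, 80 mM KCl, 4 mM MgCl2, BSA, DTT, yeast tRNA and Tween-20. Apparent Kd values are medians of filtered per-cluster binding-curve fits to green signal normalised to red-channel RNA signal and control-cluster median Fmax.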

[1] = designed as: ON switch for flavin mononucleotide, no ligand
[2] = ligand present: flavin mononucleotide, designed as: ON switch for flavin mononucleotide
[3] = designed as: OFF switch for flavin mononucleotide, no ligand
[4] = ligand present: flavin mononucleotide, designed as: OFF switch for flavin mononucleotide

Row | Sequence | apparent Kd [1] [nM] | apparent Kd [2] [nM] | apparent Kd [3] [nM] | apparent Kd [4] [nM]
1 | UGCGAACAGGCUAACAUGAGGAUCACCCAUGUGGACUCAUGGUAGGAUAUCGGGAAGGAGGAAACCGAGAAGGGCCGGUGAGCG | 197 | 65 |  | 
2 | UGCGAACAGGCUAACAUGAGGAUCACCCAUGUGGACUCAUGGUAGGAUAUCGGGAAGGAGGAAACCGAGAAGGGCCGGUGAGCU | 217 | 150 |  | 
3 | UGCGCCUGCGAGAAGGCACAGAUCCAGCUCUUGACAUGAGGAUCACCCAUGUGAGGAUAUCGCAGGCGCGAAUUGGGACAAUCU |  |  | 12.8 | 74.1
4 | UGCGCUGAGGGAGGAUAUGACAUGAGGAUCACCCAUGUGAUAGGUUUCUUGUCAGAAGGCCCGCGUGUACCGAAUUAGGUUCGC |  |  | 55.6 | 404
5 | UGCUACGUUUCGUAGCAGCUAGGUGAGGAUAUUCAAUUUUUCACAUGAGGAUCACCCAUGUAUGUGAAGAAGGCGCCUAGAAAG | 12.3 | 5.26 |  | 
6 | UGCUAGUGAGGAUAUGCUGGAAUAAAGAUUUGACGUGGCGAACAUGAGGAUCACCCAUGUAGAAGGCACAAUAC |  |  | 12.8 | 15.7
7 | UGGAAACAUGAGGAUCACCCAUGUAAAAGGUGGUUAGGAUAUGCAAAACGGAAAACGAAAGCAGAAGGGACAAAAA | 412 | 302 |  | 
8 | UGGAGGUCAGGAUAUGCAUGGCGGGACUUGCGUCGUGGCGUGCAGAAGGGACAUGAGGAUCACCCAUGUGGAGA |  |  | 88.6 | 112
9 | UGGAUCAUCGGAGGAUAUCAUGUAAAUACAUGAGGAUCACCCAUGUCGAUGGAGACAUCGGAGAUUGAGAAGGCCGAUGAUCCU | 437 | 25.7 |  | 
10 | UGGAUCAUGGGAGGAUAUCCUCAAGAGACAUGAGGAUCACCCAUGUAUUAUAAGCCUAAUGGCAUGGAGAAGGCCCAUGAUCCU | 377 | 54 |  | 
11 | UGGCACUAGGGAGGAUAUGGGAAGAUACAUGAGGAUCACCCAUGUUUAAGAAUGCCGAGAGGCAACUAGAAGGCCCUAGUACCU | 486 | 19.3 |  | 
12 | UGGCCCGCCGGAGGAUAUCUACUCUGUGGUGCACUGCGUUUGCAAUACAUGAGGAUCACCCAUGUAGAGAAGGCCGAGGGCACA |  |  |  | 66.9
13 | UGGCGCAACAGAGGAUAUGCAUAGGCUGCCUUACAUGAGGAUCACCCAUGUGCAGAAGGCUGUUGCCAUUACAAGCGCACUAAU |  |  | 118 | 402
14 | UGGCUACAUGAGGAUCACCCAUGUCAGGAUAUGCCGUUGGAUUGACUUCGUCGUUCGGGUAGAAGGGACUGCGU |  |  | 43.3 | 54.9
15 | UGGGCGAGCCCAGUACUCACACAUGAGGAUCACCCAUGUGACGAGGAUAUAGACAGCGAUGCGUACUAGAAGGCGUCACGGUAA |  |  | 11 | 46.2
16 | UGGGCUACCACAGGAUAUGCUACAUGAGGAUCACCCAUGUAAAGAAAAUCGGCAGAAGGGUGGUUAGUGCAGCAUGAAGGAGCC | 28.9 | 10.8 |  | 
17 | UGGGUAAAUGUAGGAUAUUUAUAUUAAUAAUAUGGAGAAGGACAUGAGGAUCACCCAUGUACAGGGAAUUACCCAUUUCCUCUC |  |  | 940 | 877
18 | UGGGUAAGUGUAGGAUAUUUAUAUUAAUAGUAUGGAGAAGGACAUGAGGAUCACCCAUGUACAGGGAGUUACCCAUUUCCUCUC |  |  | 778 | 1200
19 | UGGGUCCCAGUCAGGAUAUCGUGCUUUUACAUGCACGAGAAGGGACAUGAGGAUCACCCAUGUCAAGGCGGUCA |  |  | 102 | 330
20 | UGGUACAUCGGAGGAUAUCAUGUAAAUACAUGAGGAUCACCCAUGUCGAUGGAGACAUCGGAGAUUGAGAAGGCCGAUGUACCU | 480 | 23.4 |  | 
21 | UGGUACAUGGGAGGAUAUCAUGAACUUACAUGAGGAUCACCCAUGUCGAUGGAGACAUCGGAGAUUGAGAAGGCCCAUGUACCU | 77.6 | 22.4 |  | 
22 | UGGUACAUGGGAGGAUAUGGGAAGUUAACAUGAGGAUCACCCAUGUUAUGCCGAAAGGCAAAGAACUAGAAGGCCCAUGUACCU | 16.7 | 16.1 |  | 
23 | UGGUACAUGGGAGGAUAUGGGUUGAUAACAUGAGGAUCACCCAUGUUAAAUAUGCCUAAUGGCAACUAGAAGGCCCAUGUACCU | 377 | 40.8 |  | 
